Where two headings read alike, the source gives them in different places.

For data set [1] the following is noted: cited from earlier work.
The test system of data set [2] is HeLa cell. The experiment in a line: HeLa cell viability assay. The settings on record: after 48 h.
The target in data set [3] is T1, catalytic domain of KDM4A (Homo sapiens, UniProt O75164).
T1 sequence (O75164 142-308 limits assumed): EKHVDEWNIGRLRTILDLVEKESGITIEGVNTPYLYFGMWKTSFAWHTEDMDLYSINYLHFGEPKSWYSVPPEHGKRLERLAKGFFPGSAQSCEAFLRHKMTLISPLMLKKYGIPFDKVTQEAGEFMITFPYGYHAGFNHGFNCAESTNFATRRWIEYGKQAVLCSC
The data set is described as follows: Fluorescence-based. The class given is biochemical. The settings on record: FluoZin-3 dye measures unbound zinc; ebselen positive control.

The next data set concerns the target CH1 domain of p300 (Homo sapiens, UniProt Q09472). The data set is described as follows: Fluorescence-based assay for release of Zn. The following applies: high basal levels of Zn(II), poorer resolution. Format: biochemical.
Data set [4] has as its system HeLa cell.
The next data set addresses p300 CH1 (Homo sapiens) (UniProt Q09472). The following applies: cited from earlier work.
Data set [5] addresses HIF-1α (785-826)/p300 CH1 domain (323-423) (Homo sapiens, UniProt Q09472). The data set is described as follows: ELISA competition assay for disrupting HIF-1α/p300 binding. The following applies: read-out: IC50, HIF-1α/p300 interaction, 1% DMSO. The method, boiled down:
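Assay wells held 1% DMSO. Each determination ran in triplicate and is reported with ±SD.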
In general terms: An ELISA detects its analyte on a solid surface through an enzyme-linked reagent.

Data set [6] can be described thus: Stability of ninhydrin adduct in aqueous buffer monitored by 1H NMR. The settings on record: after one hour, pH 8, D2O, 10 mM phosphate buffer. Format: physicochemical.

CH1 domain of p300, sequence (Q09472 331-417 limits assumed): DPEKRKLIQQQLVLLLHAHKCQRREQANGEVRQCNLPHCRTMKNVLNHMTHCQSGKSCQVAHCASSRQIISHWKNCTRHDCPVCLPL
HIF-1α (785-826)/p300 CH1 domain (323-423), sequence (Q09472 323-423): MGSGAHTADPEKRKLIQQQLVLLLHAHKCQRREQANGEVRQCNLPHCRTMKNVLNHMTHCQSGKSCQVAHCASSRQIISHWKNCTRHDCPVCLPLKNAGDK
HIF-1α C-TAD, sequence (Q16665 783-826): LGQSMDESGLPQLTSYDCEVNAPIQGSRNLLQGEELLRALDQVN
p300 CH1 (Homo sapiens), sequence (Q09472 331-417): as the sequence (Q09472 331-417 limits assumed) above

Turning to `O=C1C=CC(=O)c2ccccc21` [compound 8, naphthoquinone], the “half wave potential (E1/2)” value in data set [1] is -1.03 V. In the data set on HeLa cell [2], the “cytotoxicity in HeLa cell viability assay” value (“cytotoxicity” for short) was “significant dose-dependent cytotoxicity”. The “Zn(II) ion ejection from KDM4A” value in data set [3] is “caused Zn(II) ion loss”. The “Zn(II) ion release from CH1 domain of p300” value on CH1 domain of p300 is “dose- and time-dependent increases in fluorescence”. In the case of `O=C(NN1C(=O)c2ccccc2C1=O)c1ccccc1` [compound 21, N-(1,3-Dioxoisoindolin-2-yl)benzamide], in the data set on HeLa cell [4], the “cytotoxicity” value is recorded as “not cytotoxic”. As usually defined, the Kd is the free concentration of one partner at which half of the binding sites on the other are occupied at equilibrium, for simple one-to-one binding. Take HIF-1α C-TAD (from UniProt Q16665): in the data set with p300 CH1 (Homo sapiens), the Kd was 0.007 µM. For `c1ccc(SSc2ccccn2)nc1` [compound 13, Dipyridyldisulfide], the IC50 in data set [5] was ~100 µM. Regarding `O=C(NC1(O)C(=O)c2ccccc2C1=O)c1cccnc1` [compound 16, N-(2-Hydroxy-1,3-dioxo-2,3-dihydro-1H-inden-2-yl)nicotinamide], the “Zn(II) ion ejection from KDM4A” value in data set [3] is on record as “caused Zn(II) ion loss”. As for `O=C1c2ccccc2C(=O)C1(O)O` [compound 23, ninhydrin], the “cytotoxicity” value in the data set on HeLa cell [4] was “significant dose-dependent cytotoxicity”. Further, the “Zn(II) ion ejection from KDM4A” value in data set [3] is “caused Zn(II) ion loss”. For the same compound, the “Zn(II) ion release from CH1 domain of p300” value on CH1 domain of p300 is “dose- and time-dependent increases in fluorescence”. As for `O=C(NC1(O)C(=O)c2ccccc2C1=O)c1ccccn1` [compound 5, N-(2-Hydroxy-1,3-dioxo-2,3-dihydro-1H-inden-2-yl)picolinamide], the “hydrolysis to picolinamide and ninhydrin 23” value in data set [6] is 80%. `O=C1c2ccccc2C(=O)c2ccccc21` [compound 7, anthraquinone]: the “half wave potential (E1/2)” value in data set [1] is -1.26 V.

The values are drawn from article PMC4277744 (European journal of medicinal chemistry, 2014).
